This is an account of results in ChEMBL document CHEMBL1138836, “4-[5-Fluoro-3-[4-(2-methyl-1H-imidazol-1-yl)benzyloxy]phenyl]-3,4,5,6- tetrahydro-2H-pyran-4-carboxamide, an orally active inhibitor of 5-lipoxygenase with improved pharmacokinetic and toxicology characteristics” (J Med Chem, 2004).

Structures are written as SMILES. pIC50: −log10 of the molar value. Where only a bound is given, the exact number is not on record here.

One data set has as its system Mus musculus. Kind of data set: In vivo potency was determined after oral administration to mice by the PAF (platelet activating factor) induced thrombosis assay. The data set is classed as functional. The method, boiled down:
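Male […] mice were dosed orally, then given platelet activating factor to induce thrombosis. ED50 reported in mg/kg.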

In data set [1] the target is T1, Polyunsaturated fatty acid 5-lipoxygenase (Homo sapiens, UniProt P09917).
T1 sequence (P09917 whole entry): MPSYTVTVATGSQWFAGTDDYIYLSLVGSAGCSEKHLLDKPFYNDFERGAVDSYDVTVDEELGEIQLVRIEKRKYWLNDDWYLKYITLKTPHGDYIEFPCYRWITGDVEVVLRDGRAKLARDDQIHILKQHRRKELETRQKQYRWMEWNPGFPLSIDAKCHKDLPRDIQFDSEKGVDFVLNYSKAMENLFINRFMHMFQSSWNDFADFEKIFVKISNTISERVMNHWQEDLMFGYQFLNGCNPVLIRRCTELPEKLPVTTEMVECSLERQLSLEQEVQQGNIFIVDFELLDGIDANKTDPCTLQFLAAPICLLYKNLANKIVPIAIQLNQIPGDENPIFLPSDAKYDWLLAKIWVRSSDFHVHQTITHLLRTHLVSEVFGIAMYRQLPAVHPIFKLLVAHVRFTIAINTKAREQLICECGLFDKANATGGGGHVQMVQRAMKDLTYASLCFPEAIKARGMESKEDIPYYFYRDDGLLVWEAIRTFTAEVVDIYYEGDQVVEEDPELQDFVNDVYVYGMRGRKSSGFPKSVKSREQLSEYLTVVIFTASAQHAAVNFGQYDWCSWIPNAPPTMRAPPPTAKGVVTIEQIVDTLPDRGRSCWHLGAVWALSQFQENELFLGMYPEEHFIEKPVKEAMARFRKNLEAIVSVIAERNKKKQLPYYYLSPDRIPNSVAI
The data set is described as follows: Inhibition of 5-Lipoxygenase (5-LO) of human whole blood (HWB). The format is tissue-based.

Data set [2] can be described thus: Bioavailability of compound at 10 mg/kg in guinea pig after oral administration. The following applies: in vivo.
Data set [3] is described as follows: Oral bioavailability of compound at 5 mg/kg in monkey. The format is ADME, organism-based. The following applies: cercopithecidae, in vivo. In short, it runs like this:
(§1)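 Oral bioavailability derived from oral and intravenous pharmacokinetic data. Doses: monkey 5 mg/kg oral vs 3 mg/kg iv; rat and guinea pig 10 mg/kg oral vs 3 mg/kg iv.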

Data set [4] in a line: Bioavailability of compound at 3 mg/kg in guinea pig […]. The format is ADME, organism-based, Cavia porcellus. The note with it: in vivo, iv. In short, it runs like this: as §1
The nature of data set [5]: Bioavailability of compound at 10 mg/kg in rat after oral administration. The note with it: in vivo. The format is ADME, organism-based. In short, it runs like this: as §1
Data set [6] in a line: Bioavailability of compound at 3 mg/kg in monkey […]. The data set is classed as ADME, organism-based. The note with it: cercopithecidae, in vivo, iv. The method, boiled down:
as §1

A short description of data set [7]: Bioavailability of compound at 3 mg/kg in rat […]. The data set is classed as ADME, organism-based. The note with it: in vivo, iv. In short, it runs like this:
as §1

The nature of data set [8]: Maximum concentration of compound found in plasma at 5 mg/kg after oral administration. The data set is classed as ADME, organism-based. Also on record: dose 5 mg/kg, route oral. The note with it: cercopithecidae. The method, boiled down: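 Male cynomolgus monkeys, three animals, single 5 mg/kg oral dose with plasma concentration followed over time. Values are mean ± SEM (n = 3), Cmax in μg/mL.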

As a reminder, the ED50 is the midpoint of the dose-response relation. In general, pIC50 refers to −log10 of the IC50, conventionally taken in molar units. In the data set with Mus musculus, `CNC(=O)C1(c2cc(F)cc(OCc3ccc(-n4ccnc4C)cc3)c2)CCOCC1` returned a 50% effective dose (ED50) of 13 mg/kg. In [1], the pIC50 is 6.55.

In the case of `Cc1nccn1-c1ccc(COc2cc(F)cc(C3(C(=O)O)CCOCC3)c2)cc1`, in [1], the negative logarithm of the IC50 (pIC50) is less than 6.00.

The Cmax is the maximum level reached in the sampled fluid or tissue. As to `Cc1nccn1-c1ccc(COc2cc(F)cc(C3(C(N)=O)CCOCC3)c2)cc1`, the bioavailability is 108% in data set [2]; 88% in [3]; 108% in [4]; 102% in [5]; 88% in data set [6]; 102% in data set [7]. The compound further had a negative-log IC50 (pIC50) in data set [1] of 6.47. In data set [8], this compound yielded a maximum concentration (Cmax) of 1570 ng/mL.

On to `CCOC1(c2cc(F)cc(OCc3ccc(-n4ccnc4C)cc3)c2)CCOCC1`, for which the 50% effective dose (ED50) in the data set on Mus musculus is 5 mg/kg. Also, in data set [1], the pIC50 was 7.10.

`COC1(c2cc(F)cc(OCc3ccc(-n4ccnc4C)cc3)c2)CCOCC1` gave an ED50 in the data set on Mus musculus of 2 mg/kg. This compound showed a negative-log IC50 (pIC50) in data set [1] of 7.22.

`Cc1nccn1-c1ccc(COc2cc(F)cc(C3(C(=O)N(C)C)CCOCC3)c2)cc1` returned an ED50 in the data set with Mus musculus of more than 20 mg/kg. Besides, the pIC50 in data set [1] is 6.09.

`Cc1nccn1-c1ccc(COc2cc(F)cc(C3(O)CCOCC3)c2)cc1` gave a pIC50 in data set [1] of less than 6.00.

For the compound `Cc1nccn1-c1ccc(COc2cc(F)cc(C3([S+](C)[O-])CCOCC3)c2)cc1` (stereo unspecified), in data set [1], the pIC50 is less than 6.00.

`CCOC(=O)C1(c2cc(F)cc(OCc3ccc(-n4ccnc4C)cc3)c2)CCOCC1` came in with a 50% effective dose (ED50) in the data set on Mus musculus of 16 mg/kg. The same compound gave a pIC50 in data set [1] of 6.70.

`CC(=O)C1(c2cc(F)cc(OCc3ccc(-n4ccnc4C)cc3)c2)CCOCC1` yielded an ED50 with Mus musculus of 12 mg/kg. The negative-log IC50 (pIC50) in data set [1] was 6.89.

With `CSC1(c2cc(F)cc(OCc3ccc(-n4ccnc4C)cc3)c2)CCOCC1`, it took a dose of 5 mg/kg to reach the 50% effect level in the data set with Mus musculus (ED50). In data set [1], the pIC50 is 7.14.

In the case of `Cc1nccn1-c1ccc(COc2cc(F)cc(C3(S(C)(=O)=O)CCOCC3)c2)cc1`, in data set [1], the pIC50 is less than 6.00.
